Measurements collected from several papers.
Lines come from different studies, so protocols differ.
Target: Tyrosine-protein kinase Fes/Fps (FES, Homo sapiens, UniProt P07332)

The remaining binding of CN([C@@H]1CCc2c(CC(=O)O)c3cc(S(C)(=O)=O)ccc3n2C1)S(=O)(=O)c1ccc(F)cc1 is reported as 92% (cell-free assay, competition with immobilised ligand; 1 µM).
For Cc1ccc(NC(=O)c2ccc(C)c(C(F)(F)F)c2)cc1C#Cc1nn(C2CCC(O)CC2)c2ncnc(N)c12 (stereo not shown), the remaining signal was 34% (cell-free assay; 10 µM).
CC(C)(C)c1nc(-c2cccc(NS(=O)(=O)c3c(F)cccc3F)c2F)c(-c2ccnc(N)n2)s1 has a remaining activity of 88% (enzyme activity, inhibitor, radiometric; 1 µM).
COc1cc2nccc(Oc3ccc(NC(=O)c4c5n(n(-c6ccc(F)cc6)c4=O)CCCC5)cc3)c2cc1OC has an inhibition of -3% (enzyme activity, inhibitor; 0.1 µM).
Cc1sc(C(=O)NC2COC2)cc1-n1cc(NC(=O)Nc2c(F)cccc2Cl)cn1 gave a remaining activity of 93.7% (enzyme activity, inhibitor; 10 µM).
The remaining activity of CC(C)(O)[C@H]1CC[C@H](Nc2ccc3ncc(-c4cccc(C(F)(F)F)c4)n3n2)CC1 is reported as 95.4% (enzyme activity, inhibitor; 1 µM).
The remaining activity of CCCOc1ccc(OC)c(F)c1C(=O)c1ccc(C(=O)N[C@@H]2CNC[C@H]2NC(=O)c2ccc3[nH]ncc3c2)cc1 is reported as 79% (enzyme activity, inhibitor; 10 µM).
O=C(Nc1cnn(-c2csc(C(=O)NC3COC3)c2)c1)Nc1ccccc1Cl gave a remaining activity of 99.3% (enzyme activity, inhibitor; 5 µM).
COc1cc2ncnc(Nc3ccc(Oc4ccccc4)c(C)c3C)c2cc1OC has an inhibition of 7% (enzyme activity, inhibitor; 1 µM).
For O=c1cc(-c2cccc3c2Sc2ccccc2S3)oc(N2CCOCC2)c1, the remaining activity was 104% (enzyme activity, inhibitor; 0.5 µM).
Cc1cc(NC(=O)c2cccc3cc(-c4cccc5[nH]nc(N)c45)ccc23)ccc1F gave an activity vs control of 97% (enzyme activity, inhibitor; 0.1 µM).
For O=C(O)[C@@H]1[C@@H](Cn2nnc3ccccc3c2=O)CC[C@H]1C(=O)c1ccc(OCCC2CCOCC2)cc1, the remaining binding was 100% (cell-free assay, competition with immobilised ligand; 1 µM).
For CN1CC(Oc2cnc(C#N)cc2-c2ccn3nc(NC(=O)C4CC4)cc3c2)C1, the inhibition was 8% (enzyme activity, inhibitor; 1 µM).
With O=C1Nc2ccc(Cl)cc2C1=Cc1cc(Cl)c(O)c(Cl)c1 the remaining signal was 93.7% (cell-free assay; 0.5 µM).
With O=c1nc(-c2ccccn2)sc2ccccc12 the remaining binding was 100% (cell-free assay, competition with immobilised ligand; 1 µM).
CCCS(=O)(=O)Nc1ccc(F)c(C(=O)c2c[nH]c3ncc(-c4ccc(Cl)cc4)cc23)c1F gave an inhibition of under 20% (enzyme activity, inhibitor; 1 µM).
The remaining binding of CS(=O)(=O)N1CCCC(NC(=O)[C@H](CCC2CCCCC2)NC(=O)c2ccc(CNC(=O)c3cnc4ccccn34)cc2)C1 (stereo partly shown) is reported as 100% (cell-free assay, competition with immobilised ligand; 0.1 µM).
With CNCc1ccc(-c2cc(-c3nc(-c4ccc(S(=O)(=O)C(C)C)cc4)cnc3N)on2)cc1 the inhibition was 0% (enzyme activity, inhibitor; 0.4 µM).
NS(=O)(=O)c1cc(NC(=O)Cc2ccccc2)ccc1Oc1cccc(Cl)c1 has a remaining binding of 92% (cell-free assay, competition with immobilised ligand; 1 µM).
Cc1ccc(NC(=O)c2ccc(CN3CCN(C)CC3)cc2)cc1Nc1nccc(-c2cncc(-c3oncc3C)c2)n1 has a remaining activity of at most 50% (enzyme activity, inhibitor; 0.5 µM).
With CSc1cccnc1N1CCN(Cc2nc3ccccc3[nH]2)CC1 the remaining binding was 98% (cell-free assay, competition with immobilised ligand; 1 µM).
With CNc1cc(Oc2cc(C(=O)Nc3cc(N4CCN(C)CC4)cc(C(F)(F)F)c3)ccc2C)ncn1 the inhibition was -21.4% (target engagement in cells, inhibitor, chemoproteomics; Huh-7; 1 µM).
